Data as given in ChEMBL document CHEMBL1147926, “Synthetic chalcones, flavanones, and flavones as antitumoral agents: biological evaluation and structure-activity relationships” (Bioorg Med Chem, 2007).

Key:
MCF7 [1] = test: Cytotoxicity against human MCF7 cells […] in aerobic condition assessed as survival at 100 uM by sulforhodamine assay; format: functional; details: read-out: Activity
Procedure, shortened: (§1)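 Cells kept in RPMI with L-glutamine, penicillin/streptomycin, non-essential amino acids (1% each) and 10% FBS, 37 °C, 5% CO2, 48 h; compound added from 1 mM stock in 10% DMSO to final 100 µM, 24 h exposure. TCA fixation 1 h at 4 °C, sulforhodamine B staining, Tris pH 10.0, A540. Survival = (T/C)×100 versus solvent control; duplicates, two repetitions averaged.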

TK-10 [2] = test: Cytotoxicity against human TK10 cells in aerobic condition assessed as survival at 100 uM by sulforhodamine assay; format: functional; details: read-out: Activity; procedure, shortened: as §1
HT-29 [3] = test: Cytotoxicity against human HT29 cells ATCC HTB38 in aerobic condition assessed as survival at 100 uM by sulforhodamine assay; format: functional; details: read-out: Activity; procedure, shortened: as §1
[4] = Growth inhibition of HK2 cells by sulforhodamine assay; format: cell-based; details: Homo sapiens, HK-2
TK-10 [5] = test: Growth inhibition of TK10 cells by sulforhodamine assay; format: functional, cell-based; details: Homo sapiens
Procedure, shortened: (§2)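 Cells grown in supplemented RPMI with 10% FBS at 37 °C, 5% CO2, 48 h, then exposed to increasing compound concentrations (1 mM stocks in 10% DMSO) for 24 h. Sulforhodamine B read-out after TCA fixation at A540. IC50 is the concentration halving absorbance relative to solvent control. Duplicates, at least two repetitions, means reported.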

MCF7 [6] = test: Growth inhibition of MCF7 cells by sulforhodamine assay; format: functional, cell-based; details: Homo sapiens; procedure, shortened: as §2
HT-29 [7] = test: Growth inhibition of HT29 cells by sulforhodamine assay; format: functional, cell-based; details: Homo sapiens; procedure, shortened: as §2

O=C1CC(c2ccccc2)Oc2ccccc21 (configuration not stated) [FLAVANONE]
viability at 100 µM (MCF7 [1]): 54%
viability at 100 µM (TK-10 [2]): 79%
viability at 100 µM (HT-29 [3]): 69%

O=c1cc(-c2ccccc2)oc2ccccc12 [FLAVONE]
viability at 100 µM (MCF7 [1]): 57%
viability at 100 µM (TK-10 [2]): 87%
viability at 100 µM (HT-29 [3]): 90%

O=C(/C=C/c1ccco1)c1ccccc1O
viability at 100 µM (MCF7 [1]): 60%
viability at 100 µM (TK-10 [2]): 48%
viability at 100 µM (HT-29 [3]): 40%

O=C(/C=C/c1ccc(Br)cc1)c1ccccc1
viability at 100 µM (MCF7 [1]): 44%
viability at 100 µM (TK-10 [2]): 90%
viability at 100 µM (HT-29 [3]): 28%

COc1ccc(/C=C/C(=O)c2ccccc2O)cc1
IC50 [4]: 23.7 µM
viability at 100 µM (MCF7 [1]): 10%
viability at 100 µM (TK-10 [2]): 4%
IC50 (TK-10 [5]): 67 µM
viability at 100 µM (HT-29 [3]): 97%

O=C(/C=C/c1ccccc1Br)c1ccccc1
viability at 100 µM (MCF7 [1]): 32%
viability at 100 µM (TK-10 [2]): 2%
viability at 100 µM (HT-29 [3]): 26%

O=c1cc(-c2ccc(Br)cc2)oc2ccccc12
IC50 [4]: 48 µM
viability at 100 µM (MCF7 [1]): 73%
viability at 100 µM (TK-10 [2]): 94%
viability at 100 µM (HT-29 [3]): 100%

CCCCCCCCCOc1ccc(/C=C/C(=O)c2ccccc2O)cc1
viability at 100 µM (MCF7 [1]): 86%
viability at 100 µM (TK-10 [2]): 77%
viability at 100 µM (HT-29 [3]): 98%

COc1ccc(/C=C/C(=O)c2ccccc2)cc1 [4-METHOXY CHALCONE]
IC50 (MCF7 [6]): 90 µM
IC50 [4]: 23.2 µM
viability at 100 µM (MCF7 [1]): 30%
viability at 100 µM (TK-10 [2]): 2%
IC50 (TK-10 [5]): 53 µM
viability at 100 µM (HT-29 [3]): 2%
IC50 (HT-29 [7]): 54 µM

O=C1CC(c2ccc3c(c2)OCO3)Oc2ccccc21 (configuration not stated)
viability at 100 µM (MCF7 [1]): 100%
viability at 100 µM (TK-10 [2]): 100%
viability at 100 µM (HT-29 [3]): 100%

O=C(/C=C/c1ccc2c(c1)OCO2)c1ccccc1O
IC50 [4]: 11.6 µM
viability at 100 µM (MCF7 [1]): 79%
viability at 100 µM (TK-10 [2]): 50%
viability at 100 µM (HT-29 [3]): 69%

O=C(/C=C/c1ccc(Cl)cc1)c1ccccc1O
viability at 100 µM (MCF7 [1]): 41%
viability at 100 µM (TK-10 [2]): 3%
viability at 100 µM (HT-29 [3]): 25%
IC50 (HT-29 [7]): 45 µM

COc1ccc(C2CC(=O)c3ccccc3O2)cc1OC (configuration not stated)
viability at 100 µM (MCF7 [1]): 81%
viability at 100 µM (TK-10 [2]): 69%
viability at 100 µM (HT-29 [3]): 68%

O=C1CC(c2ccc(OCc3ccccc3)cc2)Oc2ccccc21 (configuration not stated)
viability at 100 µM (MCF7 [1]): 76%
viability at 100 µM (TK-10 [2]): 78%
viability at 100 µM (HT-29 [3]): 69%

COc1cc(O)c(C(=O)/C=C/c2ccccc2Br)c(OC)c1
viability at 100 µM (MCF7 [1]): 82%
viability at 100 µM (TK-10 [2]): 53%
viability at 100 µM (HT-29 [3]): 87%

O=c1cc(-c2ccc(Cl)cc2)oc2ccccc12
viability at 100 µM (MCF7 [1]): 100%
viability at 100 µM (TK-10 [2]): 74%
viability at 100 µM (HT-29 [3]): 100%

O=C(/C=C/c1ccc(Br)cc1)c1ccccc1O
IC50 [4]: 33.8 µM
viability at 100 µM (MCF7 [1]): 43%
viability at 100 µM (TK-10 [2]): 60%
viability at 100 µM (HT-29 [3]): 71%

O=C(/C=C/c1ccccc1)c1ccc(OCc2ccccc2)cc1O
viability at 100 µM (MCF7 [1]): 74%
viability at 100 µM (TK-10 [2]): 72%
viability at 100 µM (HT-29 [3]): 99%

O=c1cc(-c2ccccc2Br)oc2ccccc12
viability at 100 µM (MCF7 [1]): 36%
viability at 100 µM (TK-10 [2]): 69%
viability at 100 µM (HT-29 [3]): 61%

COc1ccc(/C=C/C(=O)c2ccccc2O)cc1I
viability at 100 µM (MCF7 [1]): 96%
viability at 100 µM (TK-10 [2]): 41%
viability at 100 µM (HT-29 [3]): 92%

COc1ccc(/C=C/C(=O)c2ccccc2O)cc1OC
IC50 (MCF7 [6]): 95 µM
viability at 100 µM (MCF7 [1]): 1%
viability at 100 µM (TK-10 [2]): 2%
IC50 (TK-10 [5]): 90 µM
viability at 100 µM (HT-29 [3]): 70%

O=C(/C=C/c1ccccn1)c1ccccc1O
IC50 (MCF7 [6]): 6.7 µM
IC50 [4]: 7.9 µM
viability at 100 µM (MCF7 [1]): 4%
viability at 100 µM (TK-10 [2]): 1%
IC50 (TK-10 [5]): 12.2 µM
viability at 100 µM (HT-29 [3]): 15%
IC50 (HT-29 [7]): 13.8 µM

O=C(/C=C/c1ccccc1[N+](=O)[O-])c1ccccc1O
viability at 100 µM (MCF7 [1]): 100%
viability at 100 µM (TK-10 [2]): 100%
viability at 100 µM (HT-29 [3]): 100%

O=C(/C=C/c1ccccc1)c1ccccc1 [CHALCONE]
IC50 (MCF7 [6]): 63 µM
IC50 [4]: 30.5 µM
viability at 100 µM (MCF7 [1]): 19%
viability at 100 µM (TK-10 [2]): 2%
IC50 (TK-10 [5]): 42 µM
viability at 100 µM (HT-29 [3]): 5%
IC50 (HT-29 [7]): 70 µM

O=C1CC(c2ccc(Br)cc2)Oc2ccccc21 (configuration not stated)
viability at 100 µM (MCF7 [1]): 26%
viability at 100 µM (TK-10 [2]): 16%
viability at 100 µM (HT-29 [3]): 61%

COc1cc(O)c(C(=O)/C=C/c2ccc(OC)c(OC)c2)c(OC)c1
viability at 100 µM (MCF7 [1]): 89%
viability at 100 µM (TK-10 [2]): 100%
